Assay outcomes (PubChem)
core dimer inh: blocks dimerization of HCV core protein; inhibition, % at 5 µM; AID 1899; hit rate 0.33% among 300,000; TR-FRET GST/Flag-core106 dimerization, 1536-well;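 active means inhibition above the mean of all tested compounds plus 3 SD, set per screening campaign, cut at about 45% in these data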
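Material: GST/Flag-tagged HCV core106 proteins. Incubation: 4 h, 22.5 °C incubation. Read-out basis: inhibition (%) from 671 over 617 nm ratio. Measured by: TR-FRET, excitation 340 nm, emission 617 and 671 nm.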
GPR7 antag: antagonists of human GPR7 (neuropeptides B/W receptor 1). inhibition, % at 4.4 µM. GPR7-expressing cells, fluorescence antagonist assay. AID 1861. P48145. hit rate 1.1% among 290,000; in the data active means inhibition above about 16%, passing the limit was not always enough;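 further: cells stimulated with the agonist NPW; 0% = agonist with vehicle and 100% = vehicle without agonist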
ZTA DNA inh: blocks Epstein-Barr virus ZTA, an EBNA-1 counter-screen. P03206. ZTA-DNA binding, fluorescence polarization. inhibition, % at 11 µM. hit rate 0.15% among 320,000; in the data active means inhibition above about 33%
Target sequence (P03206 whole entry, looked up): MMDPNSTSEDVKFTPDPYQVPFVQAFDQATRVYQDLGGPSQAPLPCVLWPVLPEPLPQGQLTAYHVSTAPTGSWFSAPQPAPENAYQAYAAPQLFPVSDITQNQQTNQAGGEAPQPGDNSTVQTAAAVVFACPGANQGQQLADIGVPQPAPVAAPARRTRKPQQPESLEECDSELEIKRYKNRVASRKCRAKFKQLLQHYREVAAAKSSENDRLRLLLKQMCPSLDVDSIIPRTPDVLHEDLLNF
NS3 helicase inh: inhibitors of Hepatitis C virus NS3 helicase | NS3 helicase DNA unwinding, Cy5 molecular beacon fluorescence | inhibition, % at 10.9 µM | hit rate 0.56% among 290,000;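 active means inhibition above the mean of all tested compounds plus 3 SD, set per campaign, cut at about 35% in these data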;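 further: 0% = DMSO wells and 100% = thioflavine S control wells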
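assay system = NS3 helicase fragment of HCV | buffer or medium = MOPS pH 6.5, MgCl2, DTT, Tween20, BSA | timing = 60 min unwinding reaction at 25 °C after ATP addition | signal = Cy5 beacon fluorescence read at start and 1 h | read-out basis = % inhibition of unwinding | control set = low DMSO, high thioflavine S at 110 µM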
EBNA-1 inhibitor: blocks EBNA-1 binding to DNA. EBNA-1 DNA binding, fluorescence polarization. inhibition, % at 14.8 µM. hit rate 0.34% among 300,000; in the data active means inhibition above about 28%
EBV gp42 block: inhibitors of Epstein-Barr virus glycoprotein 42 | Fluorescence polarization binding assay, mP read-out | hit rate 0.42% among 220,000 | inhibition, % (tested at 21.74 µM) | Q1HVG2; in the data active means inhibition above about 50%
Target sequence (Q1HVG2 whole entry, looked up): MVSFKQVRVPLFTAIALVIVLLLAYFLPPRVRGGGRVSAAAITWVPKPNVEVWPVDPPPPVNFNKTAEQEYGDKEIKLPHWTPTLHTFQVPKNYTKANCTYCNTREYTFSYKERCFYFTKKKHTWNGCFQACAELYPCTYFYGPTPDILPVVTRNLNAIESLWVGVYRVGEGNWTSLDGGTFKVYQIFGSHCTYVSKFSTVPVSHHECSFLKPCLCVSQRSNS
NS3 helicase cf: confirmation of Hepatitis C virus NS3 helicase inhibitors. shares compounds with NS3 helicase inh. NS3 helicase DNA unwinding, Cy5 molecular beacon fluorescence. inhibition, % at 10.9 µM. hit rate 31% among 1,600. AID 1943;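 active means inhibition above the mean of all tested compounds plus 3 SD, cutoff set per campaign, cut at about 36% in these data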
FID counter trip: intercalator displacement, NS3 helicase counter-screen; hit rate 4% among 1,600; inhibition, % at 7.9 µM; DNA fluorescent intercalator displacement, fluorescence; shares compounds with NS3 helicase inh; AID 1945; in the data active means inhibition above about 37%;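 further: 0% = vehicle and 100% = reference compound; higher means more displacement of ethidium bromide from the DNA hairpin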
DNA FID DR: DNA intercalator displacement in dose response. shares compounds with NS3 helicase inh. fluorescent intercalator displacement from DNA, fluorescence. IC50, µM. 120 tested, under 10 active. AID 2172; call rule not given here
* hit, by the source's call; . = not tested or not shown. Rows were chosen to be rich in hits. Some 2.3% of all compounds tested hit in one or more screens of this group.

SMILES | core dimer inh | GPR7 antag | ZTA DNA inh | NS3 helicase inh | EBNA-1 inhibitor | EBV gp42 block | NS3 helicase cf | FID counter trip | others
Cc1cccc(OCC(=O)Nc2ccccc2N2CCCCC2)c1 | 1 | -7 | -11 | -2 | 6 | -8 | . | .
COC(=O)c1c(NC(=O)CN2C(=O)NC3(CCC(C)CC3)C2=O)sc2c1CCC2 (centres undefined) | . | . | 6 | . | . | . | . | .
O=C(O)c1cc(/C=C/C(=O)c2cc(F)ccc2O)c2c(c1)COCO2 | 5 | -4 | 1 | 49* | -2 | -8 | 52* | -16
COc1ccc(C(=O)Nc2ccccc2C(=O)O)cc1NC(=O)C(c1ccccc1)c1ccccc1 | 12 | -4 | 14 | 16 | 1 | -4 | . | .
Cc1ccc(S(=O)(=O)/N=C2/NC(=O)/C(=C\c3ccco3)S2)cc1 | 8 | -4 | -8 | 38* | -6 | -2 | 67* | -3
O=C(NC1CCCC1)C(c1ccccc1)N(Cc1ccc(F)cc1)C(=O)c1csnn1 (centres undefined) | -2 | 5 | -6 | 0 | -12 | . | . | .
Cc1ccc(-n2sc3ccccc3c2=O)cc1S(=O)(=O)N1CCCCC1 | 24 | 7 | 2 | 47* | 5 | 13 | 21 | -29
COc1ccc(C2C(C#N)=C(N)OC3=C2C(=O)CC(C)(C)C3)c([N+](=O)[O-])c1OC (centres undefined) | 2 | 2 | -2 | -2 | 0 | -6 | . | .
COc1cccc(C2C(C#N)=C(N)OC3=C2C(=O)CC(c2ccco2)C3)c1OCc1ccc(F)cc1 (centres undefined) | 57* | 1 | 1 | 39* | 1 | -23 | 64* | -3 | DNA FID DR=>79
COC(=O)c1ccc(-n2c(C)cc(/C=N/Nc3nc(C)cc(=O)[nH]3)c2C)cc1 | 7 | -8 | 1 | 38* | -5 | -8 | 0 | -26
Clc1ccccc1C1=CC(c2ccco2)n2ncnc2N1 (centres undefined) | -3 | -12 | -6 | 41* | 7 | 13 | 5 | -12
Cc1ccc(C(=O)NCc2ccc3c(c2)OCO3)cc1 | 10 | -7 | 1 | -3 | 3 | . | . | .
CC1Sc2ccc(S(=O)(=O)CCC(=O)NC3CCCC(C)C3C)cc2NC1=O (centres undefined) | -12 | 1 | -9 | 54* | 2 | . | -13 | -31
O=C(NCc1ccc(C(=O)O)cc1)OCc1ccccc1 | -3 | -11 | -15 | 1 | -12 | -17 | . | .
Cc1nc(C)n(CC(C)C(=O)N2CCN(S(=O)(=O)c3ccc(Cl)cc3)CC2)n1 (centres undefined) | -11 | -4 | -11 | 6 | 4 | . | . | .
Cc1nn(-c2ccccc2)c(Cl)c1/C=C1\N=C(c2ccccc2)OC1=O | . | -12 | . | -3 | . | . | . | .
Cc1cccc(NC(=O)CN2C(=O)N/C(=C/c3ccc(C)o3)C2=O)c1 | -2 | -4 | 4 | 30 | -1 | -31 | . | .
O=C(/C=C/c1ccco1)N(Cc1ccc(Cl)cc1)C1CCS(=O)(=O)C1 (centres undefined) | 5 | -8 | 1 | 42* | 0 | -8 | 0 | -23
C=CCCC(=O)N1CCCC(Cc2cccc(Cl)c2)(C(=O)OCC)C1 (centres undefined) | 5 | -3 | -7 | -6 | -8 | . | . | .
Cc1cccc(C(=O)OC(C)C(=O)Nc2ccc(S(=O)(=O)Nc3ncccn3)cc2)c1C (centres undefined) | . | . | -11 | . | . | . | . | .
Cc1ccc(-c2nn(-c3ccccc3)cc2/C=C2\SC(=S)N(CC(=O)O)C2=O)cc1 | 21 | -12 | 19 | 47* | -8 | 22 | 61* | 46*
CCOc1ccccc1NS(=O)(=O)c1cn(C)nc1C | -3 | -5 | 4 | 3 | 9 | -7 | . | .
O=C(N/N=C/c1cc(Br)cc([N+](=O)[O-])c1O)c1ccc(NC(=O)c2ccc(F)cc2)cc1 | 0 | 2 | -1 | 37* | -4 | . | 8 | -2
Oc1ccc(/C=N/Nc2ccnc3cc(Cl)ccc23)c(O)c1O | -16 | -10 | -8 | 40* | -2 | . | 7 | 45*
O=C1Nc2ccc(F)cc2C12Nc1ccccc1-c1nnc(SCc3ccccc3)nc1O2 (centres undefined) | 2 | 15 | -1 | 5 | 6 | -17 | . | .
SMILES | core dimer inh | GPR7 antag | ZTA DNA inh | NS3 helicase inh | EBNA-1 inhibitor | EBV gp42 block | NS3 helicase cf | FID counter trip | others
Cc1cc(C)cc(N(CC(=O)NC2CCCC2)C(=O)C2(C)CC(=O)N=C3C=CC=CN32)c1 (centres undefined) | 2 | -5 | 12 | -13 | 15 | 3 | . | .
COc1ccc2cc(C#N)c(NC(C)C)nc2c1 | -4 | 6 | -1 | 4 | -1 | -1 | . | .
CC1CCCN(C(=O)CCS(=O)(=O)c2ccc3c(c2)NC(=O)C(C)S3)C1 (centres undefined) | -14 | -8 | -2 | 44* | 8 | . | -16 | -24
O=C(COc1ccc2c3c(c(=O)oc2c1)CCCC3)N1C[C@H]2C[C@@H](C1)c1cccc(=O)n1C2 | 1 | 10 | 0 | 46* | 9 | . | -15 | -27
CC1CN(S(=O)(=O)c2ccc(C(=O)OCc3ccc(C#N)cc3)cc2)CC(C)O1 (centres undefined) | . | . | -4 | . | . | . | . | .
CC(C)c1cc(=O)n2[nH]c(SCc3ccccc3)nc2n1 | 2 | 0 | -2 | 13 | 7 | . | . | .
Cc1ccc(NC(=O)CSc2sc3c(O)cc(=O)[nH]c3c2C#N)c(F)c1 | -15 | -3 | -7 | 36* | -4 | . | 27 | 1
Cc1ccccc1NC(=O)CN1CCN(Cc2ccccc2)CC1 | -29 | -19 | -1 | 1 | -7 | . | . | .
COCCn1c(=S)[nH]c2sc3c(c2c1=O)CCCC3 | -9 | -8 | 9 | 52* | -8 | . | -9 | -6
CCCc1cc(=O)oc2cc(C)cc(OC(C)C(=O)NCC3CCC(C(=O)O)CC3)c12 (centres undefined) | -5 | 15 | 4 | 38* | -6 | . | -19 | -12
O=C(NC(Cc1ccccc1)C(=O)O)/C(=C\c1ccco1)NC(=O)c1ccccc1 (centres undefined) | -1 | -12 | 3 | 37* | 7 | -16 | 54* | -17
CCn1c(=O)c2sccc2n(Cc2ccccc2)c1=O | -12 | -8 | -12 | -6 | 3 | . | . | .
COc1ccc(-n2ncc3c2CC(C)(C)CC3NC(=O)CCn2cncn2)cc1 (centres undefined) | . | -7 | . | -2 | . | . | . | .
O=C(O)CCN1C(=O)/C(=C/c2cn(-c3ccccc3)nc2-c2cccs2)SC1=S | . | -7 | . | 25 | . | -196 | . | .
CN1CCN(CC(=O)N(C)c2nc(-c3ccccc3)cs2)CC1 | -12 | 4 | -5 | 49* | -1 | -28 | -2 | 22
Cc1cccc(OCC(=O)Nc2nnc(-c3ccco3)s2)c1 | 4 | 14 | -6 | 41* | 11 | -23 | -17 | 2
